In the library only some 1.5% were active in any assay of this set; here they are far more common.
EBI2 antag: antagonists of human EBI2 receptor; inhibition, % at 5 µM; AID 651636; EBI2 beta-arrestin recruitment, luminescence, 7a,25-OHC stimulated; 360,000 compounds, 0.81% hits; in the data active = inhibition above about 38%;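 note: enzyme fragment complementation signal reports receptor beta-arrestin coupling in cells; 0% = agonist plus DMSO wells and 100% = wells without agonist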
CXCR6 block: inhibitors of human CXCR6 receptor; CHO-K1 PathHunter CXCR6 beta-arrestin, luminescence; inhibition, % at 20 µM; 360,000 compounds, 0.36% hits; in the data active = inhibition above about 34%, passing the limit was not always enough;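 note: antagonist mode with CXCL16 agonist at 10 nM final; 0% = 10 nM CXCL16 with DMSO and 100% = unstimulated wells without agonist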
APJ ag: APJ receptor agonism; AID 2520; 330,000 compounds, 0.11% hits; P35414; CHO-K1 APJ PathHunter beta-arrestin, luminescence; 0% DMSO wells, 100% apelin; activation, % at 20 µM;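 active = activation more than six SD over the plate average, tested at 20 µM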;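 note: 0% = DMSO alone and 100% = apelin-13 at 10 nM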
Target sequence (P35414 whole entry, looked up): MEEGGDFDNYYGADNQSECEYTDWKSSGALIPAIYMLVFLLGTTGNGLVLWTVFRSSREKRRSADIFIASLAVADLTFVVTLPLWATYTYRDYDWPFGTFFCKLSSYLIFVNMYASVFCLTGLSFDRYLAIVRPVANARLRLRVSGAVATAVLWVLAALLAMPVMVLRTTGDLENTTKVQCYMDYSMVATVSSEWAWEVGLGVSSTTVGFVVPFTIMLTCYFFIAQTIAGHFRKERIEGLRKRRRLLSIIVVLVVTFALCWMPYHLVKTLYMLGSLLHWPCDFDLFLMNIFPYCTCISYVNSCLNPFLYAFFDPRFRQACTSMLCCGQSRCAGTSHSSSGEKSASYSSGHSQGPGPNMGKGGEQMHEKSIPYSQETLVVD
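Assay system: CHO-K1 cells stably expressing ProLink-tagged human APJ and arrestin–beta-gal acceptor. Compound dosing: 20 µM single point, 1% DMSO. Times: 16-18 h seeding, 90 min dark compound exposure, 60 min detection. Detection: beta-gal luminescence. Evaluation: APJ–arrestin association signal. Controls: negative DMSO alone, positive Apelin-13 at 10 nM.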
APJ antag: antagonists of human APJ apelin receptor; P35414; CHO-K1 APJ beta-arrestin complementation, luminescence; inhibition, % at 20 µM; 330,000 compounds, 0.32% hits;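 active = inhibition above about 40% at 20 µM, limit read from the data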;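 note: cells challenged with 10 nM apelin-13 agonist together with compound; plate controls were apelin-13 plus DMSO wells for no effect and DMSO wells lacking apelin-13 for full effect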
CCR6 antag: blocks CCL20-driven beta-arrestin recruitment at human CCR6; inhibition, % at 20 µM; 340,000 compounds, 0.49% hits; AID 493098; CHO-K1 CCR6 PathHunter beta-arrestin, luminescence, CCL20-stimulated; P51684;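 active = compounds whose inhibition of the agonist-driven luminescence signal at 20 µM reaches about 50%, limit read from the data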;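 note: cells stimulated with CCL20 at 14 nM final; plate controls were DMSO with CCL20 for no effect and DMSO without agonist for full effect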
EBI2 antag conf: EBI2 (human) antagonism, single concentration confirmation; shares compounds with EBI2 antag; EBI2 beta-arrestin luminescence, 7a,25-OHC antagonism; inhibition, % at 5 µM; 2,400 compounds, 29% hits; AID 651997;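 active = inhibition of at least 50%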
EBI2 agonist: activates EBI2, counter-screen for EBI2 antagonists; shares compounds with EBI2 antag; EBI2-expressing cells, agonist mode, luminescence, 60 min; 0% vehicle, 100% 7α,25-dihydroxycholesterol control; activation, % at 5 µM; 2,400 tested, under 10 active; AID 652000;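 active = activation of at least 50%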
bGal counter: beta-galactosidase inhibition counter-screen | inhibition, % at 5 µM | purified beta-galactosidase, luminescent Galacton Star, 15 min | 2,400 compounds, 1% hits | shares compounds with EBI2 antag;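 active = replicate-average signal at least 3 plate SD below neutral wells, shown as high inhibition, flagging enzyme-inhibiting false positives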;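 note: 0% = DMSO wells with enzyme and 100% = wells lacking enzyme; higher means stronger loss of beta-gal luminescence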
* = called active by the depositor; . = no result shown.

SMILES	EBI2 antag	CXCR6 block	APJ ag	APJ antag	CCR6 antag	EBI2 antag conf	EBI2 agonist	bGal counter
CCOc1ccc2nc(COC(=O)c3cccs3)c(C(=O)c3ccccc3)[n+]([O-])c2c1	47*	4	-2	5	14	24	0	7
Fc1ccc(/C=C\c2nccc3c2[nH]c2ccccc23)cc1	49*	-2	2	-12	0	29	-1	-9
Cc1c(C(=O)N2CCN(c3ncccn3)CC2)oc2ccc(Cl)cc12	56*	-7	-3	-2	8	47	0	1
COc1ccccc1-c1noc2c1C(=O)N(Cc1cn(-c3ccccc3OC)nn1)CC2	-9	-1	.	.	.	.	.	.
O=S(=O)(Nc1cccc(-c2ccc3nncn3n2)c1)c1cc(F)ccc1F	12	14	-3	4	7	.	.	.
Cc1ccc(C)c(NC(=S)Nc2cccc3cnccc23)c1	0	-27	0	-72	-2	.	.	.
COc1ccc(CCC(=O)NCCc2ccc(Cl)cc2)cc1	43*	2	-6	8	10	27	1	2
O=C(CCNC(=O)N1CC(=O)Nc2ccccc21)NCc1ccccc1	-14	1	.	.	.	.	.	.
O=C1CCCC(=O)N1c1ccc(Oc2ccc(Cl)cc2)cc1	3	-8	0	-12	-3	.	.	.
COc1ccc(OCC(=O)N2CCN(C(=O)c3ccc([N+](=O)[O-])cc3)CC2)cc1	88*	-7	0	6	-7	60*	1	9
O=C(NC(c1ccccc1)c1ccc2ccccc2n1)C1CCN(CCOc2ccc(Cl)cc2)CC1 (stereo not given)	60*	5	.	.	.	59*	2	8
Cc1ccccc1-n1nnnc1SCC(=O)N(C)C1CCS(=O)(=O)C1 (stereo not given)	-10	-13	-3	15	13	.	.	.
O=S(=O)(NC1CC1)c1ccc(S(=O)(=O)N(Cc2ccccn2)C2CCCC2)cc1	-4	9	1	14	-10	.	.	.
CCc1ccc(CN(C)C(=O)c2cc(=O)c3ccccc3o2)cc1	86*	8	-3	8	9	65*	0	-11
FC(F)(F)Oc1ccccc1C(c1nnnn1C1CCCC1)N1CCN(C/C=C/c2ccccc2)CC1 (stereo not given)	64*	24	.	.	.	39	-1	-8
CN(NC(=S)Nc1ccc(OC(F)F)cc1)C(=S)Nc1ccc(OC(F)F)cc1	43*	2	-5	20	20	17	2	6
S=C1NCCc2ccccc2C1c1ccccc1 (stereo not given)	-1	12	-5	19	31	.	.	.
CCOC(=O)C1(Cc2ccc(OC)cc2)CCN(C(=O)c2cc3ccccc3[nH]2)CC1	67*	3	-3	-6	14	35	-1	-3
O=C1CC(C(=O)N2CCN(S(=O)(=O)c3cccc(F)c3)CC2)CN1Cc1ccccc1Cl (stereo not given)	62*	1	-3	16	-5	33	-2	-7
Cc1cccc(C)c1-n1nnnc1C(c1ccnc2ccccc12)N1CCN(C(=O)OCc2ccccc2)CC1 (stereo not given)	41*	11	.	.	.	36	-1	-14
Cc1ccc(/C=C/C(=O)N2CCCC(C)C2)cc1 (stereo not given)	67*	10	-4	6	6	42	0	11
COc1ccc(S(=O)(=O)NCC(c2ccc3c(c2)OCO3)N2CCN(c3ccccc3)CC2)cc1 (stereo not given)	11	9	-3	24	16	.	.	.
COc1ccc2nc(C)cc(SCC(=O)N/N=C/c3ccc(O)c(O)c3)c2c1	-5	-6	-1	-23	18	.	.	.
O=C(NNC(=S)NC1CC2C=CC1C2)c1cccnc1 (stereo not given)	-2	7	-2	17	-1	.	.	.
c1ccc(-c2ncnc3ccccc23)cc1	11	2	.	.	5	.	.	.
SMILES	EBI2 antag	CXCR6 block	APJ ag	APJ antag	CCR6 antag	EBI2 antag conf	EBI2 agonist	bGal counter
COCCOC(=O)c1c(NC(=O)CN(C)c2ccccc2)sc(C(N)=O)c1C	88*	7	-3	-3	1	54*	3	11
Cc1ccc(-n2c(Cc3cccn3C)nnc2SCC(=O)NCc2ccc3c(c2)OCO3)cc1	45*	9	-3	-2	-6	37	1	-4
CCN(CC)CC(=O)c1c(N)n(Cc2ccccc2)c(=O)n(C)c1=O	-7	-8	-3	-5	1	.	.	.
CC(C)C[C@@H]1O[C@H](CCc2ccccc2)Cc2[nH]c(=S)[nH]c(=O)c21	10	3	.	.	.	.	.	.
Cc1occc1-c1nnc(SCC(=O)NCCc2ccccc2)n1Cc1ccccc1	90*	7	-2	-3	7	78*	1	6
O=C(/C=C/c1ccc(F)cc1)N1CCN(S(=O)(=O)/C=C/c2ccccc2)CC1	95*	2	0	-24	23	89*	0	8
COc1ccc2c(c1)C(=O)Cc1ccccc1O2	7	3	-6	5	14	.	.	.
CNC(=O)c1ccc(S(=O)(=O)c2ccc(Cl)cc2)c(NC(C)=O)c1	-16	8	-4	10	-3	.	.	.
Clc1ccc(-c2nnc(CCc3ccccc3)o2)c(Cl)c1	55*	-1	-7	-11	21	41	1	1
COc1ccc(OCC(O)COc2ccc(OC)cc2)cc1	72*	-13	2	5	-8	60*	1	8
O=C(NC(c1ccc(F)cc1)c1ccc2ccccc2n1)C1CCN(CCOc2ccc(Cl)cc2Cl)CC1 (stereo not given)	64*	4	.	.	.	47	0	2
C(=C\c1ccccc1)/CN1CCN(C(CCc2ccccc2)c2nnnn2C2CCCC2)CC1 (stereo not given)	51*	10	.	.	.	31	4	12
COc1ccc(CCNC(=O)COC(=O)c2cccs2)cc1	4	-3	-4	3	4	.	.	.
OCc1ccc(-c2cccc3nccn23)cc1	-14	1	.	.	.	.	.	.
O=C(CSc1nnc(-c2ccc(O)cc2)n1Cc1ccccc1)NNC(=O)c1ccc(Br)cc1	89*	2	-3	-6	2	87*	-1	-7

Screens as filed in PubChem.
